Converted amounts (≈) assume the structure as drawn.
Key:
Format in all cases: functional
Staphylococcus aureus [1] = test: Antimicrobial activity against methicillin-resistant Staphylococcus aureus by broth microdilution method
Outline: (§1)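 Isolates of the stated resistance phenotype were tested by CLSI broth microdilution in unsupplemented cation-adjusted Mueller-Hinton broth. Ceftaroline was compared with ceftriaxone, levofloxacin and imipenem. Activity was expressed as MICs (MIC90 in μg/ml).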

Enterococcus faecalis [2] = test: Antimicrobial activity against vancomycin-susceptible Enterococcus faecalis by broth microdilution method
Outline: (§2)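 Clinical isolates were tested by CLSI broth microdilution in unsupplemented cation-adjusted Mueller-Hinton broth. The read-out was the MIC, reported as MIC90 (μg/ml) per species or phenotypic group. Ceftriaxone, levofloxacin and imipenem were run in parallel as comparators.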

[3] = fT>MIC Streptococcus pneumoniae infected mouse model for 1-log kill
Staphylococcus aureus [4] = test: Antimicrobial activity against vancomycin-intermediate Staphylococcus aureus by broth microdilution method; outline: as §2
Streptococcus viridans = test: Antimicrobial activity against Streptococcus viridans group clinical isolate by broth microdilution method
Outline: (§3)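 Streptococcal isolates were tested by CLSI broth microdilution in cation-adjusted Mueller-Hinton broth supplemented with 3% lysed horse blood. The read-out was the MIC, with MIC90 (μg/ml) reported per group. Ceftriaxone, levofloxacin and imipenem served as comparators.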

Pseudomonas aeruginosa [5] = test: Antimicrobial activity against multidrug resistant Pseudomonas aeruginosa by broth microdilution method; outline: as §1
Staphylococcus aureus [6] = test: Antimicrobial activity against vancomycin-resistant Staphylococcus aureus by broth microdilution method; outline: as §1
Moraxella catarrhalis = test: Antimicrobial activity against Moraxella catarrhalis by broth microdilution method; outline: as §2
Enterococcus faecium [7] = test: Antimicrobial activity against vancomycin-susceptible Enterococcus faecium by broth microdilution method; outline: as §2
Listeria monocytogenes = test: Antimicrobial activity against Listeria monocytogenes by broth microdilution method; outline: as §2
Staphylococcus [8] = test: Antimicrobial activity against methicillin-susceptible coagulase-negative Staphylococcus by broth microdilution method; outline: as §2
Klebsiella aerogenes = test: Antimicrobial activity against ESBL-negative Enterobacter aerogenes by broth microdilution method; outline: as §2
Klebsiella pneumoniae [9] = test: Antimicrobial activity against ESBL-negative Klebsiella pneumoniae by broth microdilution method; outline: as §2
Streptococcus pneumoniae [10] = test: Antimicrobial activity against levofloxacin-resistant Streptococcus pneumoniae by broth microdilution method
Outline: (§4)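 CLSI broth microdilution in cation-adjusted Mueller-Hinton broth with 3% lysed horse blood, against streptococcal clinical isolates of the stated phenotype. Ceftaroline was compared with ceftriaxone, levofloxacin and imipenem. Activity was expressed as MICs (MIC90 in μg/ml).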

Streptococcus agalactiae = test: Antimicrobial activity against Streptococcus agalactiae by broth microdilution method; outline: as §3
Enterococcus faecium [11] = test: Antimicrobial activity against Enterococcus faecium by broth microdilution method; outline: as §2
Streptococcus pneumoniae [12] = test: Antimicrobial activity against penicillin-resistant Streptococcus pneumoniae by broth microdilution method; outline: as §4
Proteus mirabilis = test: Antimicrobial activity against Proteus mirabilis by broth microdilution method; outline: as §2
[13] = fT>MIC Staphylococcus aureus infected mouse model for 1-log kill
Providencia rettgeri = test: Antimicrobial activity against Proteus rettgeri by broth microdilution method; outline: as §2
Providencia stuartii = test: Antimicrobial activity against Proteus stuartii by broth microdilution method; outline: as §2
Staphylococcus [14] = test: Antimicrobial activity against methicillin-resistant coagulase-negative Staphylococcus by broth microdilution method; outline: as §1
Streptococcus pneumoniae [15] = test: Antimicrobial activity against penicillin-intermediate Streptococcus pneumoniae by broth microdilution method; outline: as §4
[16] = fT>MIC Enterobacteriaceae infected mouse model for 1-log kill
Haemophilus influenzae [17] = test: Antimicrobial activity against beta-lactamase-positive Haemophilus influenzae by broth microdilution method
Outline: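 H. influenzae isolates were tested by CLSI broth microdilution using Haemophilus test medium. The MIC was read and MIC90 (μg/ml) reported for the group. Ceftriaxone, levofloxacin and imipenem served as comparators.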

Escherichia coli [18] = test: Antimicrobial activity against ESBL-positive Escherichia coli by broth microdilution method; outline: as §2
Klebsiella pneumoniae [19] = test: Antimicrobial activity against ESBL-positive Klebsiella pneumoniae by broth microdilution method; outline: as §2
Streptococcus pyogenes [20] = test: Antimicrobial activity against macrolide-resistant Streptococcus pyogenes by broth microdilution method; outline: as §4
Haemophilus influenzae [21] = test: Antimicrobial activity against beta-lactamase-negative ampicillin resistant Haemophilus influenzae by broth microdilution method
Outline: (§5)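 CLSI broth microdilution in Haemophilus test medium (cation-adjusted Mueller-Hinton base) against clinical H. influenzae isolates of the stated phenotype. Ceftaroline was compared with ceftriaxone, levofloxacin and imipenem. Activity was expressed as MICs (MIC90 in μg/ml).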

Haemophilus influenzae [22] = test: Antimicrobial activity against beta-lactamase-negative Haemophilus influenzae by broth microdilution method; outline: as §5
Enterobacter cloacae = test: Antimicrobial activity against ESBL-negative Enterobacter cloacae by broth microdilution method; outline: as §2
Corynebacterium jeikeium = test: Antimicrobial activity against Corynebacterium jeikeium by broth microdilution method; outline: as §2
Staphylococcus aureus [23] = test: Antimicrobial activity against methicillin-susceptible Staphylococcus aureus by broth microdilution method; outline: as §2
Burkholderia cepacia = test: Antimicrobial activity against Burkholderia cepacia by broth microdilution method; outline: as §2
Streptococcus pyogenes [24] = test: Antimicrobial activity against macrolide-susceptible Streptococcus pyogenes by broth microdilution method; outline: as §4
Pseudomonas aeruginosa [25] = test: Antimicrobial activity against Pseudomonas aeruginosa by broth microdilution method; outline: as §2
Serratia marcescens = test: Antimicrobial activity against Serratia marcescens by broth microdilution method; outline: as §2
Streptococcus pneumoniae [26] = test: Antimicrobial activity against penicillin-susceptible Streptococcus pneumoniae by broth microdilution method; outline: as §3
Salmonella sp. = test: Antimicrobial activity against Salmonella spp. by broth microdilution method; outline: as §2
Escherichia coli [27] = test: Antimicrobial activity against ESBL-negative Escherichia coli by broth microdilution method; outline: as §2
Enterococcus faecalis [28] = test: Antimicrobial activity against Enterococcus faecalis by broth microdilution method; outline: as §2
Morganella morganii = test: Antimicrobial activity against Morganella morganii by broth microdilution method; outline: as §2
Proteus vulgaris = test: Antimicrobial activity against Proteus vulgaris by broth microdilution method; outline: as §2
Shigella sp. = test: Antimicrobial activity against Shigella spp. by broth microdilution method; outline: as §2
[29] = tested on: Stenotrophomonas maltophilia; test: Antimicrobial activity against Stenotrophomonas maltophilia by broth microdilution method; outline: as §2

CCO/N=C(\C(=O)N[C@@H]1C(=O)N2C(C(=O)[O-])=C(Sc3nc(-c4cc[n+](C)cc4)cs3)CS[C@H]12)c1nsc(NP(=O)(O)O)n1 [CEFTAROLINE FOSAMIL]
MIC (Staphylococcus aureus [1]): 0.5 µg/mL (≈ 0.73 µM) | MIC50 (Staphylococcus aureus [1]): 0.5 µg/mL (≈ 0.73 µM) | MIC90 (Staphylococcus aureus [1]): 1 µg/mL (≈ 1.46 µM) | MIC (Enterococcus faecalis [2]): 1 µg/mL (≈ 1.46 µM) | MIC50 (Enterococcus faecalis [2]): 1 µg/mL (≈ 1.46 µM) | MIC90 (Enterococcus faecalis [2]): 4 µg/mL (≈ 5.84 µM) | fT>MIC [3]: 43% | MIC50 (Staphylococcus aureus [4]): 1 µg/mL (≈ 1.46 µM) | MIC90 (Staphylococcus aureus [4]): 1 µg/mL (≈ 1.46 µM) | MIC (Streptococcus viridans): 0.015 µg/mL (≈ 0.0219 µM) | MIC50 (Streptococcus viridans): 0.015 µg/mL (≈ 0.0219 µM) | MIC90 (Streptococcus viridans): 0.12 µg/mL (≈ 0.175 µM) | MIC50 (Pseudomonas aeruginosa [5]): 16 µg/mL (≈ 23.4 µM) | MIC (Staphylococcus aureus [6]): 0.5 µg/mL (≈ 0.73 µM) | MIC50 (Moraxella catarrhalis): 0.12 µg/mL (≈ 0.175 µM) | MIC90 (Moraxella catarrhalis): 0.25 µg/mL (≈ 0.365 µM) | MIC50 (Enterococcus faecium [7]): 1 µg/mL (≈ 1.46 µM) | MIC90 (Enterococcus faecium [7]): 16 µg/mL (≈ 23.4 µM) | MIC50 (Listeria monocytogenes): 4 µg/mL (≈ 5.84 µM) | MIC90 (Listeria monocytogenes): 4 µg/mL (≈ 5.84 µM) | MIC50 (Staphylococcus [8]): 0.06 µg/mL (≈ 0.0876 µM) | MIC90 (Staphylococcus [8]): 0.25 µg/mL (≈ 0.365 µM) | MIC50 (Klebsiella aerogenes): 0.12 µg/mL (≈ 0.175 µM) | MIC90 (Klebsiella aerogenes): > 32 µg/mL | MIC50 (Klebsiella pneumoniae [9]): 0.06 µg/mL (≈ 0.0876 µM) | MIC90 (Klebsiella pneumoniae [9]): 0.25 µg/mL (≈ 0.365 µM) | MIC50 (Streptococcus pneumoniae [10]): 0.03 µg/mL (≈ 0.0438 µM) | MIC90 (Streptococcus pneumoniae [10]): 0.25 µg/mL (≈ 0.365 µM) | MIC (Streptococcus agalactiae): 0.015 µg/mL (≈ 0.0219 µM) | MIC50 (Streptococcus agalactiae): 0.015 µg/mL (≈ 0.0219 µM) | MIC90 (Streptococcus agalactiae): 0.015 µg/mL (≈ 0.0219 µM) | MIC50 (Enterococcus faecium [11]): 32 µg/mL (≈ 46.7 µM) | MIC90 (Enterococcus faecium [11]): > 32 µg/mL | MIC50 (Streptococcus pneumoniae [12]): 0.25 µg/mL (≈ 0.365 µM) | MIC90 (Streptococcus pneumoniae [12]): 0.5 µg/mL (≈ 0.73 µM) | MIC50 (Proteus mirabilis): 0.06 µg/mL (≈ 0.0876 µM) | MIC90 (Proteus mirabilis): 4 µg/mL (≈ 5.84 µM) | fT>MIC [13]: 33% | MIC50 (Providencia rettgeri): 1 µg/mL (≈ 1.46 µM) | MIC90 (Providencia rettgeri): 4 µg/mL (≈ 5.84 µM) | MIC50 (Providencia stuartii): 1 µg/mL (≈ 1.46 µM) | MIC90 (Providencia stuartii): 4 µg/mL (≈ 5.84 µM) | MIC50 (Staphylococcus [14]): 0.25 µg/mL (≈ 0.365 µM) | MIC90 (Staphylococcus [14]): 0.5 µg/mL (≈ 0.73 µM) | MIC50 (Streptococcus pneumoniae [15]): 0.03 µg/mL (≈ 0.0438 µM) | MIC90 (Streptococcus pneumoniae [15]): 0.06 µg/mL (≈ 0.0876 µM) | fT>MIC [16]: 41% | MIC (Haemophilus influenzae [17]): 0.015 µg/mL (≈ 0.0219 µM) | MIC50 (Haemophilus influenzae [17]): 0.015 µg/mL (≈ 0.0219 µM) | MIC90 (Haemophilus influenzae [17]): 0.06 µg/mL (≈ 0.0876 µM) | MIC50 (Escherichia coli [18]): > 32 µg/mL | MIC90 (Escherichia coli [18]): > 32 µg/mL | MIC50 (Klebsiella pneumoniae [19]): 32 µg/mL (≈ 46.7 µM) | MIC90 (Klebsiella pneumoniae [19]): > 32 µg/mL | MIC (Streptococcus pyogenes [20]): 0.015 µg/mL (≈ 0.0219 µM) | MIC50 (Streptococcus pyogenes [20]): 0.015 µg/mL (≈ 0.0219 µM) | MIC90 (Streptococcus pyogenes [20]): 0.015 µg/mL (≈ 0.0219 µM) | MIC50 (Haemophilus influenzae [21]): 0.12 µg/mL (≈ 0.175 µM) | MIC90 (Haemophilus influenzae [21]): 0.25 µg/mL (≈ 0.365 µM) | MIC (Haemophilus influenzae [22]): 0.015 µg/mL (≈ 0.0219 µM) | MIC50 (Haemophilus influenzae [22]): 0.015 µg/mL (≈ 0.0219 µM) | MIC90 (Haemophilus influenzae [22]): 0.015 µg/mL (≈ 0.0219 µM) | MIC50 (Enterobacter cloacae): 0.12 µg/mL (≈ 0.175 µM) | MIC90 (Enterobacter cloacae): 0.5 µg/mL (≈ 0.73 µM) | MIC50 (Corynebacterium jeikeium): > 32 µg/mL | MIC90 (Corynebacterium jeikeium): > 32 µg/mL | MIC (Staphylococcus aureus [23]): 0.25 µg/mL (≈ 0.365 µM) | MIC50 (Staphylococcus aureus [23]): 0.25 µg/mL (≈ 0.365 µM) | MIC90 (Staphylococcus aureus [23]): 0.25 µg/mL (≈ 0.365 µM) | MIC50 (Burkholderia cepacia): > 32 µg/mL | MIC90 (Burkholderia cepacia): > 32 µg/mL | MIC (Streptococcus pyogenes [24]): 0.015 µg/mL (≈ 0.0219 µM) | MIC50 (Streptococcus pyogenes [24]): 0.015 µg/mL (≈ 0.0219 µM) | MIC90 (Streptococcus pyogenes [24]): 0.015 µg/mL (≈ 0.0219 µM) | MIC50 (Pseudomonas aeruginosa [25]): 16 µg/mL (≈ 23.4 µM) | MIC90 (Pseudomonas aeruginosa [25]): > 32 µg/mL | MIC (Serratia marcescens): 0.5 µg/mL (≈ 0.73 µM) | MIC50 (Serratia marcescens): 0.5 µg/mL (≈ 0.73 µM) | MIC90 (Serratia marcescens): 8 µg/mL (≈ 11.7 µM) | MIC (Streptococcus pneumoniae [26]): 0.015 µg/mL (≈ 0.0219 µM) | MIC50 (Streptococcus pneumoniae [26]): 0.015 µg/mL (≈ 0.0219 µM) | MIC90 (Streptococcus pneumoniae [26]): 0.015 µg/mL (≈ 0.0219 µM) | MIC50 (Salmonella sp.): 0.12 µg/mL (≈ 0.175 µM) | MIC90 (Salmonella sp.): > 32 µg/mL | MIC50 (Escherichia coli [27]): 0.06 µg/mL (≈ 0.0876 µM) | MIC90 (Escherichia coli [27]): 1 µg/mL (≈ 1.46 µM) | MIC50 (Enterococcus faecalis [28]): 2 µg/mL (≈ 2.92 µM) | MIC90 (Enterococcus faecalis [28]): 4 µg/mL (≈ 5.84 µM) | MIC50 (Morganella morganii): > 32 µg/mL | MIC90 (Morganella morganii): > 32 µg/mL | MIC50 (Proteus vulgaris): 16 µg/mL (≈ 23.4 µM) | MIC90 (Proteus vulgaris): > 32 µg/mL | MIC50 (Shigella sp.): 0.03 µg/mL (≈ 0.0438 µM) | MIC90 (Shigella sp.): 0.12 µg/mL (≈ 0.175 µM) | MIC50 [29]: > 32 µg/mL | MIC90 [29]: > 32 µg/mL

From ChEMBL document CHEMBL1629657, “In vitro antimicrobial activity of a new cephalosporin, ceftaroline, and determination of quality control ranges for MIC testing” (2009)
